Test results: ChEMBL document CHEMBL1123937, “(5Z)-7-(2,2-Dimethyl-4-phenyl-1,3-dioxan-cis-5-yl)heptenoi c acid: a specific thromboxane A2 receptor antagonist” (J Med Chem, 1987)

Legend:
[1] = target: thromboxane A2 (TxA2) receptor (Cavia porcellus, UniProt A0A286Y4I8); assay: Ability to inhibit U-46,619-induced contraction of isolated strips of guinea pig tracheal chain, which is the measure of thromboxane receptor antagonism; type: functional; settings: read-out: pA2 (converted)
[2] = target: Thromboxane A2 receptor (Oryctolagus cuniculus); assay: Ability to inhibit U-46,619-induced contraction of isolated strips of rabbit thoracic aorta, which is the measure of thromboxane receptor antagonism; settings: read-out: pA2 (converted)
Cavia porcellus [3] = organism: Cavia porcellus; assay: Compound was tested for the concentration that inhibited the bronchoconstriction induced by U 46619 for a period exceeding 2 h.; type: functional
Homo sapiens [4] = organism: Homo sapiens; assay: Ability to inhibit aggregate formation in human platelets induced by collagen; type: functional
Rattus norvegicus [5] = organism: Rattus norvegicus; assay: Inhibition of the response to […] in rat colon was determined; type: functional; settings: read-out: pA2 (converted)
Thromboxane A2 receptor = target: T1, Thromboxane A2 receptor (Rattus norvegicus, UniProt P34978); assay: Ability to inhibit U-46,619-induced contraction of isolated strips of rat aorta, which is the measure of thromboxane receptor antagonism; type: functional; settings: read-out: pA2 (converted)
T1 sequence (P34978 whole entry): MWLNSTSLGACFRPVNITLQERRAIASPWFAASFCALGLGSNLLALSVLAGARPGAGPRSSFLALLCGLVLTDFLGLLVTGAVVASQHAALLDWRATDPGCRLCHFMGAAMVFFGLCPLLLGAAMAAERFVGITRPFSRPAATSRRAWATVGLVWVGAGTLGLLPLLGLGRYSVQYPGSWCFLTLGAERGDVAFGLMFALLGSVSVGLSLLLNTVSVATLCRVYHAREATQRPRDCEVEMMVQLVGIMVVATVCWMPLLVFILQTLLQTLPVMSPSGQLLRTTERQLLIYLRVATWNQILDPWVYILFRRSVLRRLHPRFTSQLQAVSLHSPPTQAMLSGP

Oryctolagus cuniculus [6] = organism: Oryctolagus cuniculus; assay: Compound was tested for the antagonist serotonin- and norepinephrine-induced contractions of rabbit aorta.; type: functional
Summary of the method: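 Rabbit aortic strips contracted with serotonin or norepinephrine and tested in the presence of the antagonist at concentrations up to 2×10^-5 M.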

Oryctolagus cuniculus [7] = organism: Oryctolagus cuniculus; assay: Ability to inhibit the contractile effect of […] on rabbit aorta was determined; type: functional; settings: read-out: pA2 (converted)
Cavia porcellus [8] = organism: Cavia porcellus; assay: Ability to antagonise the actions of crude SRSA on guinea pig ileum was determined; type: functional; settings: read-out: pA2 (converted)
Homo sapiens [9] = organism: Homo sapiens; assay: Compound was tested for the concentration in human platelet -rich plasma that did not modify PGI-2 inhibition of ADP- induced aggregation.; type: functional
Cavia porcellus [10] = organism: Cavia porcellus; assay: Inhibition of the response to PGE-2 in guinea pig ileum was determined; type: functional; settings: read-out: pA2 (converted)
Oryctolagus cuniculus [11] = organism: Oryctolagus cuniculus; assay: Ability to inhibit the contractile effect of PGE-2 on rabbit aorta was determined; type: functional; settings: read-out: pA2 (converted)
Cavia porcellus [12] = organism: Cavia porcellus; assay: Ability to inhibit relaxant effect of PGE-2 on guinea pig trachea was determined; type: functional; settings: read-out: pA2 (converted)
Homo sapiens [13] = organism: Homo sapiens; assay: Ability to inhibit aggregate formation in human platelets induced by arachidonic acid.; type: functional
Cavia porcellus [14] = organism: Cavia porcellus; assay: Ability to inhibit the contractile effect of PGF2-alpha on guinea pig trachea; settings: read-out: pA2 (converted)
Cavia porcellus [15] = organism: Cavia porcellus; assay: Ability to inhibit the contractile effect of PGE-2 on guinea pig trachea; type: functional; settings: read-out: pA2 (converted)
Rattus norvegicus [16] = organism: Rattus norvegicus; assay: Ability to inhibit norepinephrine -induced contraction of isolated strips of rat aorta, […]; type: functional; settings: read-out: pA2 (converted)
Rattus norvegicus [17] = organism: Rattus norvegicus; assay: Ability to inhibit the contractile effect of PGD-2 on rat aorta was determined; type: functional; settings: read-out: pA2 (converted)

CC1(C)OC[C@@H](C/C=C\CCCC(=O)O)[C@@H](c2ccccc2)O1
Kb [1]: 0.263 µM | Kb [2]: 0.501 µM | Activity (Cavia porcellus [3]): 5 mg/kg | KB (Homo sapiens [4]): 9.12e-06 | Kb (Rattus norvegicus [5]): > 20 µM | Kb (Thromboxane A2 receptor): 0.145 µM | Concentration (Oryctolagus cuniculus [6]): 20 µM | Kb (Oryctolagus cuniculus [7]): 1.62 µM | Kb (Cavia porcellus [8]): > 20 µM | Concentration (Homo sapiens [9]): 100 µM | Kb (Cavia porcellus [10]): > 20 µM | Kb (Oryctolagus cuniculus [11]): 6.76 µM | Kb (Cavia porcellus [12]): > 20 µM | KB (Homo sapiens [13]): 1.42e-05 | Kb (Cavia porcellus [14]): 11.2 µM | Kb (Cavia porcellus [15]): 10.5 µM | Kb (Rattus norvegicus [16]): > 20 µM | Kb (Rattus norvegicus [17]): 1.95 µM

O=C(O)CCC/C=C\C[C@@H]1COCO[C@@H]1c1ccccc1
Kb [2]: 0.501 µM

CC1(C)OC[C@H](C/C=C\CCCC(=O)O)[C@@H](c2ccccc2)O1
Kb [2]: > 20 µM

O=C(O)CCC/C=C\C[C@H]1COCO[C@@H]1c1ccccc1
Kb [2]: > 20 µM
